Here are results for three compounds from paper PMC10586084 (Journal of Enzyme Inhibition and Medicinal Chemistry, 2023).

Several values for one entry are separate records, joined by “and”; a condition that tells them apart may be missing. Equal values may be shown once.

The term GI50 denotes the concentration giving 50% growth inhibition. Read a high GI50 as less potent growth inhibition. As a reminder, the Ki is a measure of affinity in units of concentration, obtained from inhibition or displacement. A higher Ki goes with a looser hold on the target.

Data set [1] can be described thus: cytotoxicity in resting peripheral blood lymphocytes. The data set is classed as cell-based. To be noted: human.
Another data set relates to HD-MB03 cells. Description: apoptosis assay. Format: cell-based, human. To be noted: 72 h; for apoptotic cells in combination with cis-Pt: 10 µM + cis-Pt 1.8 µM, HD-MB03, vs single treatments; for induction of apoptosis (apoptotic cells): 10 µM alone, HD-MB03. The essentials: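 HD-MB03 medulloblastoma cells grown in RPMI 1640 with 10% FBS, 1% glutamine and 1% penicillin–streptomycin, kept at 2% O2/5% CO2. Seeded at 10 000 cells/well, treated after 24 h, exposed 72 h. Stained 15 min in the dark at room temperature with Annexin V–FITC (FL1, 525 nm/40) and PI (FL3, 620 nm/20). Whole population analysed by flow cytometry. Mean ± SE, three independent experiments.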

The subject of data set [2] is HuTuP108 GBM primary cells. Kind of data set: apoptosis assay. The data set is classed as cell-based, human. As to conditions: 72 h; for apoptotic cells in combination with TMZ: 10 µM + TMZ 500 µM, HuTuP108, vs single treatments; for induction of apoptosis: 10 µM alone, HuTuP108. The essentials: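 Patient-derived primary glioblastoma cells on fibronectin-coated plates in DMEM/F12 with 10% BIT9500, 20 ng/mL bFGF and 20 ng/mL EGF, held at 2% O2/5% CO2. Seeded at 10 000 cells/well, dosed 24 h later for 72 h. Annexin V–FITC/PI staining for 15 min in the dark at room temperature, then flow cytometry (FL1 525 nm/40, FL3 620 nm/20) on the whole population. Mean ± SE of three independent experiments.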

Another data set deals with hCA I (Homo sapiens, UniProt P00915). Kind of data set: stopped-flow CO2 hydrase assay, hCA I. The data set is classed as biochemical. As to conditions: stopped flow technique, mean from three assays.
For a further data set, the target named is hCA II (Homo sapiens, UniProt P00918). Description: stopped-flow CO2 hydrase assay, hCA II. As to conditions: stopped flow technique, mean from three assays. Format: biochemical.
In another data set the target is hCA IV (Homo sapiens, UniProt P22748). Kind of data set: stopped-flow CO2 hydrase assay, hCA IV. The data set is classed as biochemical. To be noted: stopped flow technique, mean from three assays.
In another data set the target is hCA IX (Homo sapiens, UniProt Q16790). Description: biochemical. To be noted: for Ki: KI hCA IX, stopped flow technique, mean from three assays; for Selectivity index I/IX: ratio KI hCA I / KI hCA IX; for Selectivity index II/IX: ratio KI hCA II / KI hCA IX; for Selectivity index IV/IX: ratio KI hCA IV / KI hCA IX. Format: biochemical.
The target in a further data set is hCA XII (Homo sapiens, UniProt O43570). Kind of data set: stopped-flow CO2 hydrase assay, hCA XII. Format: biochemical. As to conditions: for Ki: KI hCA XII, stopped flow technique, mean from three assays; for Selectivity index I/XII: ratio KI hCA I / KI hCA XII; for Selectivity index II/XII: ratio KI hCA II / KI hCA XII; for Selectivity index IV/XII: ratio KI hCA IV / KI hCA XII.

In data set [3] the test system is HD-MB03 and DAOY medulloblastoma cell lines. Description: cell proliferation analysis. Format: cell-based, human. As to conditions: compound 10 µM + cis-Pt 1.8 µM, 72 h, both MB cell lines.
Data set [4] concerns HuTuP192 primary glioblastoma cells. Kind of data set: cell proliferation analysis. Format: cell-based, human. As to conditions: compound 10 µM + TMZ 500 µM, 72 h, HuTuP192.
Data set [5] deals with HuTuP108 primary glioblastoma cells. Description: cell proliferation analysis. As to conditions: compound 10 µM + TMZ 500 µM, 72 h. Format: cell-based, human.

Chain of hCA XII (O43570 25-354): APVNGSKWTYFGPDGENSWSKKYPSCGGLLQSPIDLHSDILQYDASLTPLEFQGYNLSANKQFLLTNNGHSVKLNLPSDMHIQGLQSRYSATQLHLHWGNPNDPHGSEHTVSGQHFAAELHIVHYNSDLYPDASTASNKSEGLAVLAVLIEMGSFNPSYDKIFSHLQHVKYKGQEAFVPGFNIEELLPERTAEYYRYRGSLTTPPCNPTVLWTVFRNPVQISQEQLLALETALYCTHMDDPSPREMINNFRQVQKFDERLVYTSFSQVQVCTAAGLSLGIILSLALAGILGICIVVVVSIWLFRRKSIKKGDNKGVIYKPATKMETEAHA
Chain of hCA IV (P22748 19-284 limits assumed): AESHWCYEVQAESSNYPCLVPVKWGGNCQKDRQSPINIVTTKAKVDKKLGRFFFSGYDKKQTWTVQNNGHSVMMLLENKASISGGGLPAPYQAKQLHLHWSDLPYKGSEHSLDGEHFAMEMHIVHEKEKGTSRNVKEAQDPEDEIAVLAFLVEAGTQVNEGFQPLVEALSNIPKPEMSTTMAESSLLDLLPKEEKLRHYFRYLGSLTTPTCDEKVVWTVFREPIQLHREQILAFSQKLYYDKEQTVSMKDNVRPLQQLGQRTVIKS
Chain of hCA I (P00915 whole entry): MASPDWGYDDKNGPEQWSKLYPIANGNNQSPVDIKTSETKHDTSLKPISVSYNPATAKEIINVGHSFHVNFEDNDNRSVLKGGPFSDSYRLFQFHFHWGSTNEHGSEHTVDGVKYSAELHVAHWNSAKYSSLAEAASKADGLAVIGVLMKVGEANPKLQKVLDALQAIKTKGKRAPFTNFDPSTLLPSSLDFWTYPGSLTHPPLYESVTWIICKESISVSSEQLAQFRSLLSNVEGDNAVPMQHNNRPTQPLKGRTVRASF

`NS(=O)(=O)c1ccc(NC(=O)Nc2ccc(F)cc2)cc1` [SLC-0111, reference compound] had a GI50 at 72 h in [1] above 10000 nM. Also, in the data set with HD-MB03 cells, the “apoptotic cells in combination with cis-Pt” value was “did not cause any increase in cytotoxicity” and the “induction of apoptosis (apoptotic cells)” value is given as “did not significantly induce apoptosis”. For the same compound, in [2], the “apoptotic cells in combination with TMZ” value is “did not cause any increase in cytotoxicity” and the induction of apoptosis entry is listed as “did not significantly induce apoptosis”.
`NS(=O)(=O)c1ccc(Nc2nc3nccc(-c4c(F)ccc(F)c4F)n3n2)cc1` [Compound 1j, 4-((7-(2,3,6-Trifluorophenyl)-[1,2,4]triazolo[1,5-a]pyrimidin-2-yl)amino)benzenesulfonamide] displayed an inhibitory constant (Ki) on hCA I of 496 nM. The compound further displayed a Ki at hCA II of 13.9 nM. This compound also registered a Ki on hCA IV of 662 nM. On hCA IX, the Ki came out at 8.6 nM, the “Selectivity index I/IX” value is recorded as 57.7, the “Selectivity index II/IX” value stood at 1.6 and the “Selectivity index IV/IX” value worked out at 77.0. For the same compound, at hCA XII, the affinity corresponds to a Ki of 5.4 nM, the “Selectivity index I/XII” value is listed as 91.9, the “Selectivity index II/XII” value worked out at 2.6 and the “Selectivity index IV/XII” value was 123. Also, in data set [1], the GI50 at 72 h was above 10000 nM. The “effect of combination on efficacy of CDDP in reducing cell viability” value in data set [3] is “significantly improved the efficacy of CDDP”. Moreover, the “effect of combination on the effect of TMZ” value (“effect … of TMZ” below) in [4] is reported as “did not significantly improve the effect of TMZ”. Also, the “effect … of TMZ” value in data set [5] is “did not significantly improve the effect of TMZ”. Besides, in the data set with HD-MB03 cells, the “apoptotic cells in combination with cis-Pt” value was “significant increase in the percentage of apoptotic cells” and the “induction of apoptosis (apoptotic cells)” value is listed as “about 25%”. In data set [2], the “apoptotic cells in combination with TMZ” value was “significant increase in the percentage of apoptotic cells” and the induction of apoptosis entry was “ineffective”.
Turning to `NS(=O)(=O)c1ccc(Nc2nc3nccc(-c4ccccc4Cl)n3n2)cc1` [Compound 1m, 4-((7-(2-Chlorophenyl)-[1,2,4]triazolo[1,5-a]pyrimidin-2-yl)amino)benzenesulfonamide], the Ki at hCA I worked out at 9150 nM. At hCA II, this compound returned an inhibition constant Ki of 155 nM. This compound returned a Ki at hCA IV of 6480 nM. Besides, at hCA IX, the Ki is 14.8 nM; the “Selectivity index I/IX” value worked out at 618; the “Selectivity index II/IX” value was 10 and 10.5; the “Selectivity index IV/IX” value is 438. Moreover, on hCA XII, the affinity corresponds to a Ki of 16.9 nM, the “Selectivity index I/XII” value was 541, the “Selectivity index II/XII” value came out at 9.2 and the “Selectivity index IV/XII” value is reported as 384. This compound had a 50% growth inhibitory concentration (GI50) at 72 h in [1] above 10000 nM. The “effect of combination on efficacy of CDDP in reducing cell viability” value in data set [3] was “significantly improved the efficacy of CDDP”. Besides, the “effect … of TMZ” value in data set [4] is recorded as “did not significantly improve the effect of TMZ”. Further, the “effect … of TMZ” value in data set [5] is on record as “did not significantly improve the effect of TMZ”.
